In ChEMBL document CHEMBL1130096, “2-Cyclopropylindoloquinones and their analogues as bioreductively activated antitumor agents: structure-activity in vitro and efficacy in vivo” (J Med Chem, 1997):

Columns and labels:
V79 [1] = experiment: In vitro concentration required to kill hypoxic cells V79-379A cells; assay type: functional, Cricetulus griseus
V79 [2] = experiment: In vitro concentration required to kill 50% of the aerobic cells; assay type: functional, Cricetulus griseus
Mus musculus [3] = experiment: compound was were evaluated in vivo in mice bearing [KHT] murine sarcoma tumor cells at 100 mg kg-1 drug dose. MTD is the […].; assay type: functional
Mus musculus [4] = experiment: compound was evaluated in vivo in mice bearing [RIF-1] murine sarcoma tumor cells at 100 mgkg-1 drug dose. MTD is the […].; assay type: functional
[5] = Hypoxic cytotoxic ratios of the concentration required to kill 50% of the aerobic cells and concentration required to kill hypoxic cells; assay type: cell-based, Cricetulus griseus; conditions: chinese hamster, V79 cells; read-out: HCR
Mus musculus [6] = experiment: compound was evaluated in vivo mice bearing [RIF-1] murine sarcoma tumor cells at 100 mgkg-1 drug dose. MTD is the […].; assay type: functional
Mus musculus [7] = experiment: compound was evaluated in vivo in mice bearing [KHT] murine sarcoma tumor cells at 100 mg kg-1 drug dose. MTD is the […].; assay type: functional
Mus musculus [8] = experiment: compound was evaluated in vivo in mice bearing [RIF-1] tumor cells for the relative surviving fraction of cells at 50 mg kg-1 drug dose.; assay type: functional
How it was run: (§1)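 Mice bearing RIF-1 or KHT murine sarcomas. Maximum tolerated dose (MTD) established for each drug. Drug given alone at MTD, or at 20 or 50 mg kg-1 combined with a single X-ray dose: 15 Gy for RIF-1, 10 Gy for KHT. Radiation dose chosen to kill most oxic tumor cells. Read-out was tumor cell surviving fraction relative to untreated control, reported as mean.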

Mus musculus [9] = experiment: compound was evaluated in vivo in mice bearing [RIF-1] tumor cells for the relative surviving fraction of cells at 90 mg kg-1 drug dose.; assay type: functional; how it was run: as §1
Mus musculus [10] = experiment: compound was evaluated in vivo in mice bearing [KHT] tumor cells at 50 mg kg-1 drug dose. MTD is the […].; assay type: functional
Mus musculus [11] = experiment: compound was evaluated in vivo in mice bearing [KHT] tumor cells for the relative surviving fraction of cells at 50 mg kg-1 drug dose.; assay type: functional; how it was run: as §1
Mus musculus [12] = experiment: compound was evaluated in vivo in mice bearing [KHT] tumor cells at 20 mg kg-1 drug dose. MTD is the […].; assay type: functional
Mus musculus [13] = experiment: compound was evaluated in vivo in mice bearing [RIF-1] tumor cells at 50 mg kg-1 drug dose. MTD is the […].; assay type: functional
Mus musculus [14] = experiment: compound was evaluated in vivo in mice bearing [KHT] tumor cells for the relative surviving fraction of cells at 20 mg kg-1 drug dose.; assay type: functional; how it was run: as §1
Mus musculus [15] = experiment: compound was evaluated in vivo in mice bearing [KHT] tumor cells at 90 mg kg-1 drug dose. MTD is the […].; assay type: functional
Mus musculus [16] = experiment: compound was evaluated in vivo in mice bearing [RIF-1] tumor cells at 20 mg kg-1 drug dose. MTD is the […].; assay type: functional
Mus musculus [17] = experiment: compound was evaluated in vivo in mice bearing [RIF-1] tumor cells for the relative surviving fraction of cells at 20 mg kg-1 drug dose.; assay type: functional; how it was run: as §1
Mus musculus [18] = experiment: compound was evaluated in vivo in mice bearing [KHT] tumor cells for the relative surviving fraction of cells at 90 mg kg-1 drug dose.; assay type: functional; how it was run: as §1
Mus musculus [19] = experiment: compound was evaluated in vivo in mice bearing [RIF-1] tumor cells 90 mg kg-1 drug dose. MTD is the […].; assay type: functional
V79 [20] = experiment: In vitro concentration required to kill 50% of the aerobic cells under the conditions of the assay; assay type: functional, Cricetulus griseus
[21] = hypoxic cytotoxic ratios (HCR) of the concentration required to kill 50% of the aerobic cells and concentration required to kill hypoxic cells; conditions: read-out: HCR
V79 [22] = experiment: In vitro concentration required to kill hypoxic cells V79-379A cells was determined for all the compounds using the MTT(3-(4,5-dimethylthiazol-2-y1)-2,5-diphenyl-2H-tetrazolium bromide) assay; assay type: functional, Cricetulus griseus

SMILES	C50 (V79 [1])	C50 (V79 [2])	selectivity ratio [5]	other results
Cn1c2c(c(CO)c1C1CC1)C(=O)C(N1CC1)=CC2=O	0.0058 µM	0.603 µM	104	MTD (Mus musculus [3]): 100 mg/kg; MTD (Mus musculus [4]): 100 mg/kg; MTD (Mus musculus [6]): 100 mg/kg; MTD (Mus musculus [7]): 100 mg/kg
COC1=CC(=O)c2c(c(CO)c(C3CC3)n2C)C1=O	820 µM	540 µM	0.65	–
COC1=CC(=O)c2c(c(COC(N)=O)c(C3CC3)n2C)C1=O	0.44 µM	29 µM	65.9	–
CC(C)c1c(COC(N)=O)c2c(n1C)C(=O)C=C(N1CC1C)C2=O (stereo not drawn)	0.87 µM	20.6 µM	23.7	–
COC1=CC(=O)c2c(c(COC(N)=O)cn2C)C1=O	0.037 µM	3.1 µM	83.8	–
Cn1c2c(c(COC(N)=O)c1C1CC1)C(=O)C(N1CC1)=CC2=O	0.074 µM	3.33 µM	45	–
Cc1c(CO)c2c(n1C)C(=O)C=C(N1CC1C)C2=O (stereo not drawn)	0.5 µM	94 µM	188	Mean relative surviving fraction (Mus musculus [8]): <0.0001; Mean relative surviving fraction (Mus musculus [9]): 0.02; MTD (Mus musculus [10]): 90 mg/kg; Mean relative surviving fraction (Mus musculus [11]): 0.005; MTD (Mus musculus [12]): 90 mg/kg; MTD (Mus musculus [13]): 90 mg/kg; Mean relative surviving fraction (Mus musculus [14]): 0.008; MTD (Mus musculus [15]): 90 mg/kg; MTD (Mus musculus [16]): 90 mg/kg; Mean relative surviving fraction (Mus musculus [17]): <0.0001; Mean relative surviving fraction (Mus musculus [18]): 0.15; MTD (Mus musculus [19]): 90 mg/kg
Cc1c(CO)c2c(n1C)C(=O)C=C(NCC(C)(C)O)C2=O	500 µM	1260 µM	2.5	–
COC1=CC(=O)c2c(c(CO)c3n2CC2CC32)C1=O (stereo not drawn)	60.6 µM	108.4 µM	1.8	–
CC1CN1C1=CC(=O)c2c(c(COC(N)=O)c(C3CC3)n2C)C1=O (stereo not drawn)	0.459 µM	12.5 µM	27.2	–
CC(C)c1c(COC(N)=O)c2c(n1C)C(=O)C=C(N1CC1)C2=O	5.46 µM	47.5 µM	8.7	–
NC(=O)OCc1c2c(n3c1C1CC1C3)C(=O)C=C(N1CC1)C2=O (stereo not drawn)	0.003 µM	0.003 µM	–	–
COC1=CC(=O)c2c(c(CO)c(C(C)C)n2C)C1=O	200 µM	800 µM	4	–
Cn1cc(COC(N)=O)c2c1C(=O)C=C(N1CC1)C2=O	0.00013 µM	0.00019 µM	1.46	–
Cn1cc(CO)c2c1C(=O)C=C(N1CC1)C2=O	0.0086 µM	0.153 µM	15.4	–
Cc1c(CO)c2c(n1C)C(=O)C=C(N1C(C)C1C)C2=O (stereo not drawn)	14.2 µM	202 µM	14.2	–
CC(C)c1c(CO)c2c(n1C)C(=O)C=C(N1CC1)C2=O	0.79 µM	25.7 µM	32.5	–

SMILES	C50 (V79 [1])	C50 (V79 [2])	selectivity ratio [5]	other results
COC(=O)c1c2c(n(C)c1C1CC1)C(=O)C=C(N1CC1)C2=O	0.93 µM	1.72 µM	1.8	–
COC1=CC(=O)c2c(c(CO)c(C3CCCCC3)n2C)C1=O	20.5 µM	122.4 µM	6	–
Cc1c(CO)c2c(n1C)C(=O)C=C(N1CC1)C2=O	0.0116 µM	0.149 µM	12.8	–
COC1=CC(=O)c2c(c(COC(N)=O)c(C(C)C)n2C)C1=O	0.117 µM	20.9 µM	179	–
COC(=O)c1c2c(n(C)c1C1CC1)C(=O)C=C(OC)C2=O	59.8 µM	103.5 µM	1.7	–
COC(=O)c1c2c(n(C)c1C(C)C)C(=O)C=C(OC)C2=O	150 µM	150 µM	1	–
CC1CN1C1=CC(=O)c2c(c(CO)c(C3CC3)n2C)C1=O (stereo not drawn)	5.6 µM	130 µM	23.4	–
COC1=CC(=O)c2c(c(CO)cn2C)C1=O	240 µM	220 µM	0.92	–
O=C1C(N2CC2)=CC(=O)c2c1c(CO)c1n2CC2CC12 (stereo not drawn)	0.073 µM	0.965 µM	13.2	–
COC1=CC(=O)c2c(c(C)c(C(C)C)n2C)C1=O	0.657 µM	1.236 µM	1.88	–
Cn1c2c(c(CO)c1C1CCCCC1)C(=O)C(N1CC1)=CC2=O	0.93 µM	34.5 µM	37	–
Cc1c2c(n(C)c1C(C)C)C(=O)C=C(N1CC1)C2=O	–	–	–	C50 (V79 [20]): 0.333 µM; selectivity ratio [21]: 1.77; C50 (V79 [22]): 0.188 µM
CO[C@@]12[C@H](COC(N)=O)C3=C(C(=O)C(C)=C(N)C3=O)N1C[C@@H]1N[C@@H]12 [MITOMYCIN]	0.4 µM	0.8 µM	–	–
Cn1c(/C=C/CO)c(CO)c2c1C(=O)C=C(N1CC1)C2=O [APAZIQUONE]	0.0038 µM	0.19 µM	50.3	–
COC1=CC(=O)c2c(c(CO)c(C)n2C)C1=O	284.8 µM	1077 µM	3.78	–
CC(C)c1c(CO)c2c(n1C)C(=O)C=C(N1CC1C)C2=O (stereo not drawn)	13.9 µM	127.8 µM	9.2	–
